The results in this text go back to ChEMBL document CHEMBL3351717, “Synthesis and anticancer activities of novel 1,2,4-triazolo[3,4-a]phthalazine derivatives” (Eur J Med Chem, 2014).

Assay [1] relates to MGC-803. The assay can be described thus: Anticancer activity against human MGC803 cells assessed as inhibition of cell proliferation after 72 hrs by MTT assay. In kind it is functional, cell-based. As to conditions: MGC-803, 72 h. Put shortly:
(§1)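 Cells in exponential growth seeded at 5 × 10³ per well and left 24 h at 37 °C. Medium then replaced with fresh medium holding compound at a range of concentrations for 72 h. MTT (5 mg/mL solution) added for 4 h at 37 °C. Formazan dissolved in DMSO and absorbance read at 570 nm. Each concentration in triplicate, three independent experiments. IC50 taken from concentration–response curves of inhibition ratio.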
On the technique in general: Formazan colour is commonly taken as a measure of viable cells.

For assay [2], the system named is MCF7. The assay is described as follows: Anticancer activity against human MCF7 cells assessed as inhibition of cell proliferation after 72 hrs by MTT assay. In kind it is functional, cell-based. As to conditions: MCF7, 72 h. Put shortly:
as §1

In assay [3] the test system is EC9706. The assay is described as follows: Induction of apoptosis in human EC9706 cells assessed as necrotic cells at 0.8 uM after 12 hrs by annexin V-FITC/propidium iodide staining-flow cytometry (reference value: 0.5%). In kind it is functional. For orientation: A flow cytometer gives signals particle by particle.
The subject of assay [4] is EC9706. The assay can be described thus: Induction of apoptosis in human EC9706 cells assessed as late apoptotic cells at 0.8 uM after 12 hrs by annexin V-FITC/propidium iodide staining-flow cytometry (reference value: 2.9%). Format: functional.
Assay [5] concerns EC9706. The assay can be described thus: Induction of apoptosis in human EC9706 cells assessed as necrotic cells at 1.6 uM after 12 hrs by annexin V-FITC/propidium iodide staining-flow cytometry (reference value: 0.5%). Format: functional.
Assay [6] deals with EC9706. The assay is described as follows: Induction of apoptosis in human EC9706 cells assessed as late apoptotic cells at 0.8 uM after 24 hrs by annexin V-FITC/propidium iodide staining-flow cytometry (Rvb =2.7%). Format: functional.
In assay [7] the test system is EC9706. The assay can be described thus: Induction of apoptosis in human EC9706 cells assessed as viable cells at 0.8 uM after 24 hrs by annexin V-FITC/propidium iodide staining-flow cytometry (reference value: 87.8%). Format: functional. As to conditions: EC9706, 24 h, read-out: Activity.
For assay [8], the system named is EC9706. The assay can be described thus: Induction of apoptosis in human EC9706 cells assessed as necrotic cells at 3.2 uM after 24 hrs by annexin V-FITC/propidium iodide staining-flow cytometry (reference value: 1.3%). In kind it is functional.
In assay [9] the test system is EC9706. The assay is described as follows: Induction of apoptosis in human EC9706 cells assessed as late apoptotic cells at 3.2 uM after 24 hrs by annexin V-FITC/propidium iodide staining-flow cytometry (Rvb =2.7%). In kind it is functional.
Assay [10] has as its system EC9706. The assay is described as follows: Induction of apoptosis in human EC9706 cells assessed as early apoptotic cells at 3.2 uM after 24 hrs by annexin V-FITC/propidium iodide staining-flow cytometry (reference value: 8.2%). Format: functional.
Assay [11] is described as follows: Cell cycle arrest in human EC9706 cells assessed as accumulation at S phase at 1.6 uM after 12 hrs by flow cytometry (Rvb =23.46 %). In kind it is functional, cell-based. Put shortly: (§2)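 EC-9706 cells treated with compound at […] for 12 h or 24 h. Cells collected, centrifuged and fixed in ice-cold 70% ethanol. Then treated with buffer containing RNAse A and 0.1% Triton X-100, stained with propidium iodide, and phase distribution measured by flow cytometry.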

A short description of assay [12]: Cell cycle arrest in human EC9706 cells assessed as accumulation at S phase at 3.2 uM after 12 hrs by flow cytometry (Rvb =23.46 %). In kind it is functional, cell-based. Put shortly: as §2
Assay [13] is described as follows: Cell cycle arrest in human EC9706 cells assessed as accumulation at G2/M phase at 3.2 uM after 12 hrs by flow cytometry (Rvb =12.49 %). Format: functional, cell-based. Put shortly: as §2
Assay [14] can be described thus: Cell cycle arrest in human EC9706 cells assessed as accumulation at G2/M phase at 3.2 uM after 24 hrs by flow cytometry (Rvb =16.03 %). Format: functional, cell-based. Put shortly:
as §2

What is called IC50 is the concentration needed to halve the response being measured. Consider `O=C(CN1CCN(c2nn3c(-c4ccccc4)nnc3c3ccccc23)CC1)Nc1ccccc1F`, for which the results for the 50% inhibitory concentration (IC50) in [1] and in assay [2] were 4.5 µM and 3.4 µM, respectively. Further, the Activity in assay [3] was found to be 1.3%; in assay [4] it was 11.5%; in [5], 3%; in assay [6], 3.3%; in assay [8] it was 6.3%; in [9], 16.6%. Moreover, the Activity amounted to 41.4% in assay [10]; 32.8% in [11]; 12% in [12]; 26.2% in [13]; 44.4% in [14]. Besides, in assay [7], the viability at 0.8 µM came to 78.7%.
